Bioassay records deposited in PubChem by The Scripps Research Institute Molecular Screening Center.
Only some compounds are listed: those with a hit (about 2.3% of all), similar ones and a draw of the others.
TAAR1 antagonist = human TAAR1 antagonism; Q96RJ0; CHO RD-HGA16 TAAR1, Fluo-8 calcium fluorescence, antagonist; inhibition, % at 3 µM; actives 1.5% (n = 360,000); AID 624466;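 active = inhibition above a per-plate cutoff, the mean inhibition of test compounds on that plate plus 3 SD, cut at about 49% in these data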
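System: CHO RD-HGA16 cells bearing hTAAR1. Reagent: EC80 β-phenethylamine stimulus. Schedule: seeding 17-24 h prior, 75-min 37 °C, 30-min RT dye loading. Signal: Fluo-8 intracellular calcium dye fluorescence, real-time kinetic reads. Read-out: % inhibition from peak post-agonist over basal fluorescence ratio. Benchmarks: vehicle wells and EC80 agonist wells. Replicates: n of 1.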
V1aR counter = counter-screen for oxytocin receptor agonists: human V1a receptor agonists | P37288 | CHO-V1R cells, Fluo-8 calcium fluorescence, agonist mode; 0% DMSO, 100% 3 nM vasopressin | activation, % at 3 µM | actives 0.25% (n = 320,000) | AID 2797;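 active = activation above the mean activation of all tested compounds plus 3 SD, per screening run, cut at about 20% in these data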;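 also: signal is peak over basal fluorescence ratio across a 100 second FLIPR read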
OXTR potentiate = potentiators of human oxytocin receptor. CHO-OTR cells, Fluo-8 calcium fluorescence, potentiator mode; 0% = oxytocin EC15, 100% = EC100. activation, % at 3 µM. AID 2445. actives 0.061% (n = 320,000). P30559;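 active = activation above that plate's cutoff, the mean activation of tested compounds plus 3 SD, cut at about 6.6% in these data, passing the limit was not always enough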
Target sequence (P30559 whole entry, looked up): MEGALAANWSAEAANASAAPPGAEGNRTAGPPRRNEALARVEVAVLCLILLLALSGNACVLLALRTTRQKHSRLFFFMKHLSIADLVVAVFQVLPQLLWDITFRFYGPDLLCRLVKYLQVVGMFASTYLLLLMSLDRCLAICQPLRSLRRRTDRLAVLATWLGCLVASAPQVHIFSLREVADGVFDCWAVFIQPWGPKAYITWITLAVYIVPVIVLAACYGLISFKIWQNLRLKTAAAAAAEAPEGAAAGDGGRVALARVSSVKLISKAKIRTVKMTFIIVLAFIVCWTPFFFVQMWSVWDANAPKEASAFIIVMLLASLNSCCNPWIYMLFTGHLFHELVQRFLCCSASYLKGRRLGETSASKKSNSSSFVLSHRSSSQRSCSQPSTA
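Assay system: CHO cell line stably expressing human OTR. Reagent: EC15 oxytocin agonist. Dosing: single dose, 3.0 µM nominal final compound concentration. Timing: compound 6 min at room temperature before oxytocin, 100 s read. Signal: kinetic Fluo-8 calcium fluorescence. Controls: oxytocin EC15 low and EC100 high.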
OXTR agonist = human OXTR agonism | P30559 | CHO-OTR cells, Fluo-8 calcium fluorescence; normalized: DMSO 0%, oxytocin 100% | activation, % at 3 µM | actives 0.32% (n = 320,000) | AID 2435;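 active = activation above the mean of all tested compounds plus 3 SD, cutoff set per screening run, cut at about 20% in these data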;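 also: peak over basal fluorescence ratio from a 100 s FLIPR kinetic read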
TAAR1 agonist = agonists of human TAAR1; Q96RJ0; CHO RD-HGA16 TAAR1, Fluo-8 calcium fluorescence; vehicle wells 0%, saturating PEA agonist 100%; activation, % at 3 µM; actives 0.99% (n = 360,000); AID 624467;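 active = activation above the mean activation of all test compounds in the run plus 3 SD, cut at about 38% in these data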
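Test system: RD-HGA16 (CHO) cells co-expressing Gα16 and hTAAR1 | Doses: Single dose, 3 µM | Schedule: 17-24 h seeding, 75 min 37 °C dye, 30 min RT | Evaluation: % activation from peak over basal fluorescence ratio, DMSO-to-PEA scaled | Technique: Kinetic Fluo-8 calcium fluorescence | Benchmarks: Low control DMSO, high control PEA (EC100)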
A number is an active result; i = inactive; nt = no result given.

SMILES | TAAR1 antagonist | V1aR counter | OXTR potentiate | OXTR agonist | TAAR1 agonist
O=C(N1CCCCCC1)N1CCN(S(=O)(=O)c2ccccc2)CC1 | i | i | i | i | i
O=C(Nc1ccc([N+](=O)[O-])cc1)c1cc2ccccc2nc1Cl | 51 | i | i | i | i
CCN(CC(=O)Nc1ccc(NC(C)=O)cc1)C(=O)c1cn(-c2ccccc2)nc1-c1cccs1 | 64.2 | nt | nt | nt | i
COc1ccccc1N=C1NC(=O)/C(=C/c2ccc(N(C)C)cc2)S1 | i | 24 | i | 25 | i
CON(Cc1ccccc1)S(=O)(=O)c1ccccc1Br | i | nt | nt | nt | i
CC(C)CNS(=O)(=O)c1cc2c3c(c1)CCC(=O)N3CCC2 | i | i | i | i | i
CCC1(c2ccccc2)NC(=O)N(CC(=O)N(C)Cc2c(F)cccc2Cl)C1=O (centres undefined) | i | i | i | i | i
Cc1ccc(S(=O)(=O)N2CC3(O)CN(C(=O)OC(C)C)N(C(=O)OC(C)C)CC3(OC(=O)NCc3ccccc3)C2)cc1 (centres undefined) | 60.1 | nt | nt | nt | i
Cc1nn2c(C(F)(F)F)c3c(nc2c1-c1ccccc1)CCC3 | i | i | i | i | i
CNC(=O)C(=O)NCCN1CCN(S(=O)(=O)c2ccc3ccccc3c2)CC1 | i | nt | nt | nt | i
CC(=O)c1ccc(NC(=O)COC(=O)c2c3c(nc4ccccc24)/C(=C\c2cccs2)CCC3)cc1 | 58 | i | i | i | i
CCCn1c(=O)c(C(=O)Nc2ncccc2C)c(O)c2ccccc21 | i | 28 | i | 30 | 40
CCOC(=O)C1CN(C(=O)OCC)CC1=NNC(N)=O (centres undefined) | i | nt | nt | nt | i
Cc1ccc(N(CCCCN2C(=O)c3ccccc3C2=O)C(=O)c2cccs2)cc1 | 49 | i | i | i | i
Oc1ccc(C(c2nnnn2C2CCCC2)N2CCc3ccccc3C2)cc1 (centres undefined) | 84.2 | i | i | i | 82.3
CCC1CCCCN1C(=O)COC(=O)c1ccc(Br)o1 (centres undefined) | i | i | i | i | i
CC(C)(C)OC(=O)NCCCCCNC(=O)c1nc[nH]c1C(=O)NCCCCCNC(=O)OC(C)(C)C | 69 | i | i | i | i
CC(C)c1nn(-c2cc(C(F)(F)F)ccn2)c(=O)o1 | i | i | i | i | i
CC/C=C\C/C=C\C/C=C\CCCCCCCC(=O)O | i | i | i | i | i
O=C(Nc1ccc(N=Nc2ccccc2)cc1)c1ccccc1Cl | 49.0 | i | i | i | i
COc1cccc(-c2nn(-c3ccccc3)cc2C(=O)n2nnc3ccccc32)c1 | i | i | i | i | i
O=C(N/N=C/c1ccccn1)c1cc(-c2ccc3ccccc3c2)n[nH]1 | 71 | i | i | i | i
CCCCCc1cc(=O)oc2c(C(CCN3CCCC(C)C3)c3ccc(OC)cc3)c(OC)cc(OC)c12 (centres undefined) | i | i | i | i | 40.0
C[C@H](CO)N1C[C@H](C)[C@H](CN(C)C(=O)Nc2ccc3c(c2)OCO3)OCc2cnnn2CCCC1=O | i | nt | nt | nt | i
COc1ccc(-c2csc(NC(=O)C3=NN(c4ccccc4)C(=O)CC3)n2)cc1 | 56.6 | i | i | i | i
SMILES | TAAR1 antagonist | V1aR counter | OXTR potentiate | OXTR agonist | TAAR1 agonist
O=C(N[C@H](Cc1ccccc1)C(=O)NCCN1CCOCC1)[C@H]1O[C@@H](n2ccc(=O)[nH]c2=O)[C@H](O)[C@@H]1O | i | nt | nt | nt | i
Cc1cc(C)n(-c2nc(NC(C)C)nc(NC(C)C)n2)n1 | i | i | i | i | i
CN(C)S(=O)(=O)c1ccc2c(c1)/C(=C/c1cc3c([nH]1)CCCC3)C(=O)N2 | i | 24.6 | i | 34.7 | i
O=C(c1ccc(CS(=O)(=O)c2ccc(Br)cc2)o1)N1CCN(c2ccc(F)cc2)CC1 | 52.4 | i | i | i | i
C=CCN1C[C@H](COC(=O)CSc2ccccc2)Oc2cccc(F)c2S1(=O)=O | i | nt | nt | nt | i
O=C1[C@H]2[C@@H](c3ccc(Cl)cc3)N3C(=O)N(c4cccc(Cl)c4)C(=O)[C@@]3(Cc3ccccc3)[C@H]2C(=O)N1C1CCCCC1 | i | i | i | i | i
CCC(Sc1nc(C)cc(=O)[nH]1)C(=O)Nc1sc2c(c1C#N)CCCC2 (centres undefined) | i | i | i | i | 39.5
N#Cc1cc([N+](=O)[O-])ccc1N1CCN(c2ccccc2O)CC1 | 52.2 | i | i | i | i
